In brackets after ≈: the same amount, converted by molar mass.
What was measured:
[1] = tested on: Mycobacterium tuberculosis; test: Antitubercular activity against non-replicating Mycobacterium tuberculosis H37Rv expressing luxCDAB assessed as inhibition of bacterial growth incubated for 7 days under hypoxia conditions followed by incubation in normoxia conditions for 5 days by luminescence based analysis; assay type: functional; settings: 288 h, time 12 day
[2] = molecular target: T1, TGF-beta receptor type-1 (Homo sapiens, UniProt P36897); test: Binding affinity to wild type human partial length TGFBR1 (D179 to M503 residues) expressed in bacterial expression system by KINOMEscan assay
T1 sequence (P36897 whole entry): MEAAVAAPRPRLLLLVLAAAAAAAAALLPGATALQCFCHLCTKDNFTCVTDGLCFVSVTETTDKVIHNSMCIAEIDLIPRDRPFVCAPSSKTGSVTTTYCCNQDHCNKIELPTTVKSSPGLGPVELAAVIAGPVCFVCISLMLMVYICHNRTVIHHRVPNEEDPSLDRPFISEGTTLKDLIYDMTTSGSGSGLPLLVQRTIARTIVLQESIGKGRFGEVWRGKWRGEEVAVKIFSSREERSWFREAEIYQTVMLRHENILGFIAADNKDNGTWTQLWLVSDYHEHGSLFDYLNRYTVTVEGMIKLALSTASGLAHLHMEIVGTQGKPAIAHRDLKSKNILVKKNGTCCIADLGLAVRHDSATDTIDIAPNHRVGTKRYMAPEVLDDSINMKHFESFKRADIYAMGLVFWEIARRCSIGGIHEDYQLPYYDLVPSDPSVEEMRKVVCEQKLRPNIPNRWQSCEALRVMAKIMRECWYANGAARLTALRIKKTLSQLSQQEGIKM

[3] = tested on: Mycobacterium tuberculosis; test: Antitubercular activity against Mycobacterium tuberculosis H37Rv constitutively expressing GFP assessed as inhibition of bacterial growth at 20 uM incubated for 7 days by fluorescence based analysis; assay type: functional; settings: 168 h, time 7 day
[4] = tested on: Mycobacterium tuberculosis; test: Antitubercular activity against replicating Mycobacterium tuberculosis H37Rv constitutively expressing GFP assessed as inhibition of bacterial growth under normoxia conditions incubated for 3 weeks by spot assay; assay type: functional; settings: 504 h
[5] = tested on: Mycobacterium tuberculosis; test: Antitubercular activity against non-replicating Mycobacterium tuberculosis H37Rv constitutively expressing GFP assessed as inhibition of bacterial growth incubated for 7 days under hypoxic condition followed by incubation in aerobic conditions for 1 to 5 days by spot assay; assay type: functional; settings: time 8-12 day
[6] = Metabolic stability of the compound in CD-1 mouse liver microsomes assessed as parent compound remaining at 5 uM preincubated for 5 mins followed by NADPH addition and measured after 30 mins by LC-TOF/MS analysis; assay type: ADME, Microsome; settings: time 35 min, read-out: Stability
In short: (§1)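 Mouse liver microsomes incubated with compound in the presence of NADPH. Read-out is % parent compound remaining after 30 min.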

[7] = Metabolic stability of the compound in CD-1 mouse liver microsomes at 5 uM by LC-TOF/MS analysis; assay type: ADME, Microsome; in short: as §1
[8] = AUC(last) in CD-1 mouse at 10 mg/kg, po by LC/MS/MS analysis; assay type: ADME, organism-based; parameters: dose 10 mg/kg, route po; settings: in vivo
In short: (§2)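 CD1 mice dosed orally at 10 mg/kg (snapshot PK study). Plasma levels followed over 5 h by LC/MS/MS. T1/2, Cmax and AUC_last derived from the plasma profile.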

[9] = Half life in CD-1 mouse at 10 mg/kg, po by LC/MS/MS analysis; assay type: ADME, organism-based; settings: in vivo; in short: as §2
[10] = Cmax in CD-1 mouse at 10 mg/kg, po by LC/MS/MS analysis; assay type: ADME, organism-based; parameters: dose 10 mg/kg, route po; settings: in vivo; in short: as §2

Compound	MIC50 [1] [µM]	MIC90 [1] [µM]	remaining at 0.5 h, 5 µM [6] [%]	Stability [7]	further results
Cc1cccc(-c2nc(Oc3ccc4ncsc4c3)c3ccccc3n2)n1	< 0.3	0.3 (≈ 0.111 µg/mL)	–	–	Kd [2]: > 10 µM
Cc1cccc(-c2nc(C)cc(Nc3ccncc3)n2)n1	< 1	> 10	–	–	–
Cc1cccc(-c2nc(Nc3ccncc3)c3ccccc3n2)n1	< 0.3	0.3 (≈ 0.094 µg/mL)	14	Stable	inhibition at 20 µM [3]: > 90%; MIC50 [4]: 16 µM (≈ 5.01 µg/mL); MIC90 [4]: 20 µM (≈ 6.27 µg/mL); MIC90 [5]: 1 µM (≈ 0.313 µg/mL); Kd [2]: 0.01 µM; AUClast [8]: 75 ng·h/mL; t1/2 [9]: 1.8 h; Cmax [10]: 60 ng/mL
Cn1ccc(-c2nc(Nc3ccncc3)c3ccccc3n2)n1	> 10	> 10	–	–	–
CN1CCN(Cc2cccc(-c3ccc4c(Nc5ccc(Oc6ccccc6)cc5)ccnc4c3)c2)CC1	–	–	–	–	inhibition at 20 µM [3]: > 90%; MIC90 [4]: 11 µM (≈ 5.51 µg/mL); MIC90 [5]: 6 µM (≈ 3 µg/mL)
Cc1cccc(-c2nc(Nc3ccc4[nH]ncc4c3)c3ccccc3n2)n1	< 0.3	5 (≈ 1.76 µg/mL)	9	Stable	–
Cc1cccc(-c2cc(Nc3ccncc3)c3ccccc3n2)n1	2.5 (≈ 0.781 µg/mL)	> 10	–	–	–
Cc1cccc(-c2nc(Nc3ccc4nn(C)nc4c3)c3ccccc3n2)n1	< 0.3	0.3 (≈ 0.11 µg/mL)	30	Stable	Kd [2]: > 10 µM; AUClast [8]: 440 ng·h/mL; t1/2 [9]: 4.6 h; Cmax [10]: 150 ng/mL
Cc1cccc(-c2nc(Nc3ccc4nn(C)cc4c3)c3ccccc3n2)n1	< 0.3	1.3 (≈ 0.476 µg/mL)	–	–	–
Cn1cncc1-c1ccc2ncnc(Nc3ccc(OCc4ccccc4)cc3)c2c1	–	–	–	–	inhibition at 20 µM [3]: > 90%; MIC50 [4]: 5 µM (≈ 2.04 µg/mL); MIC90 [4]: 5 µM (≈ 2.04 µg/mL); MIC90 [5]: 11 µM (≈ 4.48 µg/mL)
FC(F)(F)c1cccc(-c2nc(Nc3ccncc3)c3ccccc3n2)n1	1 (≈ 0.367 µg/mL)	5 (≈ 1.84 µg/mL)	29	Stable	–
COc1ccc(Nc2nc(-c3cccc(C)n3)nc3ccccc23)cc1	< 0.3	1.3 (≈ 0.445 µg/mL)	–	–	Kd [2]: > 10 µM
Cc1cccc(-c2nc(Nc3ccc4ccsc4c3)c3ccccc3n2)n1	< 0.3	0.3 (≈ 0.111 µg/mL)	8	Stable	Kd [2]: > 10 µM
c1cnc(-c2nc(Nc3ccncc3)c3ccccc3n2)nc1	2.5 (≈ 0.751 µg/mL)	> 10	–	–	–
Clc1cccc(-c2nc(Nc3ccncc3)c3ccccc3n2)c1	> 10	> 10	–	–	–
Cc1cccc(-c2nc(Nc3ccc4c(cnn4C)c3)c3ccccc3n2)n1	< 0.3	1.3 (≈ 0.476 µg/mL)	9	Stable	–
Cc1cccc(-c2nc(Nc3ccc4ncoc4c3)c3ccccc3n2)n1	0.3 (≈ 0.106 µg/mL)	5 (≈ 1.77 µg/mL)	–	–	–
Cc1cc(-c2nc(Nc3ccncc3)c3ccccc3n2)cs1	> 10	> 10	–	–	–
Cc1cccc(-c2nc(Nc3ccc4ncn(C)c4c3)c3ccccc3n2)n1	0.3 (≈ 0.11 µg/mL)	> 10	–	–	–
COc1ccc2c(Nc3ccncc3)nc(-c3cccc(C)n3)nc2c1	1 (≈ 0.343 µg/mL)	2.5 (≈ 0.858 µg/mL)	12	Stable	–
Cc1cc(Nc2nc(-c3cccc(C)n3)nc3ccccc23)ccn1	< 0.3	1.3 (≈ 0.426 µg/mL)	–	–	–
Cc1cccc(-c2nc(Oc3ccc4scnc4c3)c3ccccc3n2)n1	< 0.3	0.3 (≈ 0.111 µg/mL)	–	–	Kd [2]: > 10 µM
c1ccc(-c2nc(Nc3ccncc3)c3ccccc3n2)nc1	1 (≈ 0.299 µg/mL)	2.5 (≈ 0.748 µg/mL)	20	Stable	–
Nc1nc(-c2ccccn2)c(-c2ccnc3ccccc23)s1	–	–	–	–	inhibition at 20 µM [3]: > 90%; MIC50 [4]: 13 µM (≈ 3.96 µg/mL); MIC90 [4]: 20 µM (≈ 6.09 µg/mL); MIC90 [5]: > 20 µM
Cc1cccc(-c2nc(Nc3ccncc3)c3cc(O)ccc3n2)n1	1 (≈ 0.329 µg/mL)	2.5 (≈ 0.823 µg/mL)	20	Stable	–
COc1cncc(-c2nc(Nc3ccncc3)c3ccccc3n2)n1	5 (≈ 1.65 µg/mL)	> 10	–	–	–
Cc1cccc(-c2nc(Nc3ccc4occc4c3)c3ccccc3n2)n1	< 0.3	1.3 (≈ 0.458 µg/mL)	–	–	Kd [2]: > 10 µM

Source: ChEMBL document CHEMBL5370647 (J Med Chem, 2023)
